Assay outcomes: PubChem BioAssay, several laboratories
SENP8 block-1: SENP8 protease inhibition. 330,000 compounds, 1.2% hits. Q96LD8. inhibition, % at 10 µM. purified SENP8, Z-RLRGG-aminoluciferin cleavage, luminescence; in the data active = inhibition above about 50%
Target sequence (Q96LD8 whole entry, looked up): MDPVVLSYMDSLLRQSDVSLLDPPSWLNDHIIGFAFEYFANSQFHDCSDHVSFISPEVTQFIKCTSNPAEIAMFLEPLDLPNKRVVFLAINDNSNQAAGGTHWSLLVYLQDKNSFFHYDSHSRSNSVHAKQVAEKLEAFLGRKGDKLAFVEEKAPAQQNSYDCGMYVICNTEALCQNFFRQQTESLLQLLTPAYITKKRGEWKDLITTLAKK
SENP6 inh: blocks the human protease SENP6. Recombinant SENP6 catalytic domain, aminoluciferin luminescence. 330,000 compounds, 1.8% hits. inhibition, % at 10 µM. AID 2599;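 active = inhibition above about 50% at the single tested dose, limit read from the data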;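 note: plate controls were DMSO wells with enzyme for no effect and DMSO wells lacking enzyme for full effect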
Target sequence (Q9GZR1 628-1112 limits assumed): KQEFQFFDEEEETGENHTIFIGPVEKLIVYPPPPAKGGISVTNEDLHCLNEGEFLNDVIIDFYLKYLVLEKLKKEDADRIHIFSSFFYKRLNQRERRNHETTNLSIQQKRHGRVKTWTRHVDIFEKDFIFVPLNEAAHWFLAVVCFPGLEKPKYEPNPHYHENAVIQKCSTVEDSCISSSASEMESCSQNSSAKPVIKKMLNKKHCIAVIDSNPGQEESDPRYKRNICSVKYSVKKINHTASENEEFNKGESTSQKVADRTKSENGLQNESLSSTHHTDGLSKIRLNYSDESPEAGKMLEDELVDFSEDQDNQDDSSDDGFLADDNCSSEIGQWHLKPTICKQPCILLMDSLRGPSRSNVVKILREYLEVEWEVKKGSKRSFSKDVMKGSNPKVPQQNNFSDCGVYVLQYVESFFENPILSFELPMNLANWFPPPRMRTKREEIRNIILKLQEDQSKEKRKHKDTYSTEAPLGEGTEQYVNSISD
SENP8 block-2: blocks human SENP8 cleavage of Nedd8 substrate; recombinant SENP8, Nedd8 substrate fluorescence; inhibition, % at 20 µM; 360,000 compounds, 0.64% hits; in the data active = inhibition mostly above about 40%, no sharp cut-off; inactive = mostly below about 27%
SENP1 inh: SENP1 (human) catalytic domain inhibition | Q9P0U3 | inhibition, % at 10 µM | recombinant SENP1 catalytic domain, CyPet-SUMO1-YPet FRET cleavage | 360,000 compounds, 0.21% hits;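 active = inhibition at least 30% at 10 µM, raw YFP signal under a set limit, fluorescence ratio 0.5 to 1.5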;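 note: 0% = enzyme with DMSO and 100% = no enzyme wells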
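material = recombinant human SENP1 catalytic domain, His6-tagged | quantity = 20 pM enzyme | reagent = 25 nM SUMO1 FRET substrate | compound dosing = 10 µM single point, 0.5% DMSO | timing = 50 min enzyme reaction, room temperature, light-protected | detection = FRET, CFP and YFP emission | control set = no-enzyme low, enzyme-DMSO high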
HSP90 refold inh: HSP90 refolding inhibition in rabbit reticulocyte lysate; 290,000 compounds, 0.91% hits; inhibition, % at 5.6 µM; luciferase refolding luminescence, 3 h;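 active = inhibition above the screen-wide mean plus 3 SD, computed separately per campaign, cut at about 16% in these data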;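 note: 0% = DMSO wells and 100% = 60 µM geldanamycin wells; inhibitors lower the luminescence because luciferase stays unfolded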
SENP7 block: SENP7 protease inhibition; recombinant SENP7, Z-RLRGG-aminoluciferin luminescence, 40 min; inhibition, % at 5 µM; 330,000 compounds, 1.5% hits;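 active = inhibition above about 50% at the single test dose, limit read from the data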;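 note: plate controls were DMSO with enzyme for no effect and no enzyme buffer wells for full effect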
HSP90 inh confirm: confirmation of HSP90 inhibitors; shares compounds with HSP90 refold inh; rabbit reticulocyte lysate, luciferase refolding luminescence, 3 h; inhibition, % at 5.9 µM; 2,300 compounds, 64% hits; AID 1846; in the data active = inhibition above about 18%;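 note: 0% = vehicle wells and 100% = reference inhibitor wells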
luciferase ctr: firefly luciferase inhibition, HSP90 counter-screen; shares compounds with HSP90 refold inh; AID 1847; 2,300 compounds, 48% hits; purified native firefly luciferase, luminescence; inhibition, % at 5.9 µM;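 active = inhibition above the mean inhibition of all tested sample wells plus 3 SD, cut at about 10% in these data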;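 note: 0% = DMSO with luciferase and 100% = wells lacking luciferase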
An asterisk follows results filed as active. Hits are enriched below; roughly 2.9% of the tested compounds scored in any of these assays.

What do the screens show for `Clc1ccc(-c2cccs2)nn1`?
SENP8 block-1: 3.1; SENP6 inh: -2.3; SENP8 block-2: 5.6; SENP1 inh: 2.5; HSP90 refold inh: -0.1; SENP7 block: -1.2

Results for COc1ccc(-n2nc(C(=O)NCC(=O)N3CCN(Cc4ccccc4)CC3)c3ccccc3c2=O)cc1 ?
SENP8 block-1: -6.8; SENP6 inh: -25.4; SENP8 block-2: -269.4; SENP1 inh: 2.8; HSP90 refold inh: 24.4*; SENP7 block: 0.8; HSP90 inh confirm: -2.2; luciferase ctr: -6.8

How did Cc1cc(O)c(Sc2ncn[nH]2)cc1NS(=O)(=O)c1ccc(Cl)cc1 do in these assays?
SENP8 block-1: -0.2; SENP6 inh: 0.2; SENP8 block-2: 18.4; SENP1 inh: 2.0; SENP7 block: 8.0

Results for Cc1cc(=O)nc2c3ccccc3n(C(C)C(=O)NCCN3CCOCC3)n12 (stereo not given) ?
SENP8 block-1: -4.8; SENP6 inh: -12.4; SENP8 block-2: -17.4; SENP1 inh: 0.3; HSP90 refold inh: -2.3; SENP7 block: -8.1

Results for Oc1ccccc1Nc1nc(NCc2ccco2)c2ccccc2n1 ?
SENP8 block-1: 4.0; SENP6 inh: -5.2; SENP8 block-2: -4.0; SENP1 inh: -2.5; HSP90 refold inh: 28.2*; SENP7 block: 1.6; HSP90 inh confirm: 4.8; luciferase ctr: -0.7

Results for CCOc1ccc(OCc2ccc(C(=O)N3CCc4ccccc4C3)o2)cc1 ?
SENP8 block-1: 5.5; SENP6 inh: 21.9; SENP8 block-2: -12.5; SENP1 inh: -3.9; HSP90 refold inh: 24.3*; SENP7 block: 6.0; HSP90 inh confirm: 32.6*; luciferase ctr: -18.2

How did CC(C)(C)c1ccc(C(=O)NCCc2ccccc2)cc1 do in these assays?
SENP8 block-1: 20.3; SENP6 inh: 41.7; SENP8 block-2: 10.2; SENP1 inh: -0.1; HSP90 refold inh: 21.4*; SENP7 block: 32.8; HSP90 inh confirm: 53.1*; luciferase ctr: 42.9*

What do the screens show for `CC(=O)c1ccc(N(C)C)cc1`?
SENP8 block-1: -5.6; SENP6 inh: -10.1; SENP8 block-2: 1.3; SENP1 inh: -0.4; HSP90 refold inh: -0.7; SENP7 block: -15.3

How did O=C(NNC(=O)c1ccccc1O)c1ccc(Cl)cc1 do in these assays?
SENP8 block-1: -15.8; SENP6 inh: -1.1; SENP8 block-2: 13.3; SENP1 inh: 1.0; HSP90 refold inh: -0.8; SENP7 block: -11.5

Results for CCCSc1cc(NCCOC(=O)CCC)c([N+](=O)[O-])c2nonc12 ?
SENP8 block-1: -2.3; SENP6 inh: 12.1; SENP8 block-2: 19.9; SENP1 inh: -34.8; HSP90 refold inh: -5.8; SENP7 block: 8.6

How did Cc1nnc(N/N=C/c2ccc([N+](=O)[O-])cc2)n1N do in these assays?
SENP8 block-1: 8.2; SENP6 inh: -1.4; SENP8 block-2: 27.1; SENP1 inh: 3.1; HSP90 refold inh: 0.5; SENP7 block: 3.7

What do the screens show for `CCC(C)c1ccccc1O` (stereo not given)?
SENP8 block-1: 0.5; SENP6 inh: 2.0; SENP8 block-2: -3.3; SENP1 inh: 1.8; SENP7 block: 9.5

How did O=C(Nc1ccccc1N1CCCCC1)c1ccc(-c2cccc(Cl)c2)o1 do in these assays?
SENP8 block-1: 1.7; SENP6 inh: 7.3; SENP8 block-2: -20.9; SENP1 inh: 3.5; HSP90 refold inh: -0.8; SENP7 block: 6.8

How did CC(C)c1ccc(NC(=O)c2csnn2)cc1 do in these assays?
SENP8 block-1: 12.5; SENP6 inh: 46.2; SENP8 block-2: 11.5; SENP1 inh: 0.0; HSP90 refold inh: 19.7*; SENP7 block: 42.2; HSP90 inh confirm: 32.6*; luciferase ctr: 23.1*

How did Cn1cc(CN2CCCC(C(=O)Nc3cccc(-c4cc5ccccc5[nH]4)c3)C2)cn1 (stereo not given) do in these assays?
SENP8 block-1: -2.0; SENP6 inh: -6.6; SENP8 block-2: -393.4; SENP1 inh: -7.5; HSP90 refold inh: 22.7*; SENP7 block: 3.9; HSP90 inh confirm: 6.9; luciferase ctr: -11.2

How did C=CCn1c(NS(=O)(=O)c2ccccc2)c(S(=O)(=O)c2ccc(C)cc2)c2nc3ccccc3nc21 do in these assays?
SENP8 block-2: -281.4; SENP1 inh: -135.2; HSP90 refold inh: 21.8*; HSP90 inh confirm: 52.4*; luciferase ctr: -1.1

Results for CCCS(=O)(=O)NC(=O)C1(C)CCN(C(=O)c2ccc(SC(F)(F)F)cc2)C1 (stereo not given) ?
SENP8 block-2: 11.4; SENP1 inh: 0.3

What do the screens show for `COc1ccc(NC(=S)N(CCCN2CCCC2)Cc2cccs2)cc1`?
SENP8 block-1: -2.7; SENP6 inh: 1.0; SENP8 block-2: 22.0; SENP1 inh: 1.1; HSP90 refold inh: 4.6; SENP7 block: 2.3

How did Cc1ccccc1-c1nc2sc3c(c2c(=O)n1N)CCCC3 do in these assays?
SENP8 block-1: 7.2; SENP6 inh: 5.1; SENP8 block-2: -28.3; SENP1 inh: -2.7; HSP90 refold inh: 37.6*; SENP7 block: -4.8; HSP90 inh confirm: 36.6*; luciferase ctr: 37.0*

Results for CCOC(=O)c1sc(NC(=O)c2cc3ccccc3o2)nc1C ?
SENP8 block-1: 10.3; SENP6 inh: -35.7; SENP8 block-2: -402.1; SENP1 inh: -0.2; HSP90 refold inh: 8.7; SENP7 block: 33.8

What do the screens show for `O=C(O)c1ccc(N/N=C/C2=C(N3CCOCC3)C(=C\c3ccccc3)/CC2)cc1`?
SENP8 block-1: -6.8; SENP6 inh: -18.1; SENP8 block-2: -65.0; SENP1 inh: -33.8; HSP90 refold inh: 17.6*; SENP7 block: 1.5; HSP90 inh confirm: 2.9; luciferase ctr: 2.4

What do the screens show for `O=C1OCC(CO)(CO)N=C1NNc1ccccc1[N+](=O)[O-]`?
SENP8 block-1: -3.5; SENP6 inh: -3.1; SENP8 block-2: 36.8; SENP1 inh: 5.1; HSP90 refold inh: 21.1*; SENP7 block: -8.1; HSP90 inh confirm: 9.0; luciferase ctr: 3.9

What do the screens show for `Cc1c(O)ccc(C(=O)CN2CCN(Cc3ccc4c(c3)OCO4)CC2)c1O`?
SENP8 block-2: -38.1; SENP1 inh: -3.1; HSP90 refold inh: 84.4*; HSP90 inh confirm: -7.5; luciferase ctr: -11.2

Results for COCCCN1C(=O)c2ccc(C(=O)NCCc3ccccc3)cc2C1=O ?
SENP8 block-1: -6.6; SENP6 inh: -2.1; SENP8 block-2: 8.0; SENP1 inh: 0.1; HSP90 refold inh: 22.1*; SENP7 block: -7.5; HSP90 inh confirm: 41.8*; luciferase ctr: 23.5*

What do the screens show for `COc1ccc(OC)c(Nc2nc(-c3sc(N)nc3C)cs2)c1`?
SENP8 block-1: 6.8; SENP6 inh: -4.8; SENP8 block-2: -3.4; SENP1 inh: -12.5; HSP90 refold inh: 26.0*; SENP7 block: -0.5; HSP90 inh confirm: 2.3; luciferase ctr: -6.6
